Converted amounts (≈) assume the structure as drawn. The source made the active and inactive calls. No cut-off for these calls is given here.
Tests used:
Staphylococcus aureus [1] = assay: Antimicrobial activity against methicillin-resistant Staphylococcus aureus at […] by disk diffusion method; assay type: functional
Outline: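 Overnight nutrient-broth culture (35 °C, 12–18 h) of MRSA OM584 spread on Mueller-Hinton agar; 8-mm paper discs given 10 µL of 20 mM compound in DMSO; plates incubated at 37 °C about 20 h; inhibition zones measured and scored: −, ± (0–1 mm), +1 (1–15 mm), +2 (15–20 mm), +3 (>20 mm).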

Staphylococcus aureus [2] = assay: Antimicrobial activity against methicillin-resistant Staphylococcus aureus OM584 by microdilution method; assay type: functional
Outline: (§1)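 Broth microdilution MIC per Japan Society of Chemotherapy standard method. Cultures grown in sensitivity test broth at 37 °C to OD620 0.1, inoculum ≈10^5 CFU/mL. Twofold dilutions from DMSO stock, 500 to 0.2 µg/mL; 20 h, 37 °C, humid. MIC = lowest concentration clearly inhibiting growth by visual inspection; vancomycin standard; media, DMSO and water controls; at least duplicate.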

Enterococcus faecium = assay: Antimicrobial activity against vancomycin-resistant Enterococcus faecium FN-1 by microdilution susceptibility test; assay type: functional; outline: as §1
Mus musculus = assay: Acute toxicity in mouse at 100 mg/kg, ip upto 14 days; assay type: organism-based; design: dose 100 mg/kg, route intraperitoneal; details: in vivo, 336 h
Outline: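 Male mice (15–30 g), water only for 12 h beforehand; compound in 0.5% CMC given ip at doses up to 100 mg kg-1, n = 5/group; toxic symptoms observed up to 14 days.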

With `Cc1cc(C)cc(NS(=O)(=O)c2ccc(N)cc2)c1` the Activity (Staphylococcus aureus [1]) was “inactive”.
For `Nc1ccc(NS(=O)(=O)c2cc(Cl)cc(Cl)c2)cc1`, the MIC (Staphylococcus aureus [2]) was over 250 mg/L and the MIC (Enterococcus faecium) was over 250 mg/L.
With `COc1ccc(S(=O)(=O)Nc2cc(C(F)(F)F)cc(C(F)(F)F)c2)cc1` the MIC (Staphylococcus aureus [2]) was 62.5 mg/L (≈ 157 µM), the “inhibition zone (IZ)” value (Staphylococcus aureus [1]) was 1 mm and the MIC (Enterococcus faecium) was 62.5 mg/L (≈ 157 µM).
In the case of `Cc1ccc(NS(=O)(=O)c2cc(C(F)(F)F)cc(C(F)(F)F)c2)cc1`, the MIC (Staphylococcus aureus [2]) is reported as over 250 mg/L and the MIC (Enterococcus faecium) is reported as over 250 mg/L.
Work on `O=S(=O)(Nc1ccc(C(F)(F)F)cc1)c1cc(C(F)(F)F)cc(C(F)(F)F)c1` yielded an MIC (Staphylococcus aureus [2]) of 7.8 mg/L (≈ 17.8 µM) and an MIC (Enterococcus faecium) of 3.9 mg/L (≈ 8.92 µM).
In the case of `Cl.O=[N+]([O-])c1ccc(S(=O)(=O)Nc2cc(C(F)(F)F)cc(C(F)(F)F)c2)cc1`, the “inhibition zone (IZ)” value (Staphylococcus aureus [1]) is reported as over 20 mm.
With `O=[N+]([O-])c1ccc(S(=O)(=O)Nc2cc(Cl)cc(Cl)c2)cc1` the MIC (Staphylococcus aureus [2]) was over 250 mg/L and the MIC (Enterococcus faecium) was 62.5 mg/L (≈ 180 µM).
For `CS(=O)(=O)Nc1ccc(S(=O)(=O)Nc2ccc(C(F)(F)F)cc2)cc1`, the Activity (Staphylococcus aureus [1]) was “inactive”.
In the case of `COc1ccc(S(=O)(=O)Nc2cc(Cl)cc(Cl)c2)cc1`, the MIC (Staphylococcus aureus [2]) is reported as 250 mg/L (≈ 753 µM) and the MIC (Enterococcus faecium) is reported as 125 mg/L (≈ 376 µM).
In the case of `O=S(=O)(Nc1cc(C(F)(F)F)cc(C(F)(F)F)c1)c1cc(Cl)cc(Cl)c1`, the MIC (Staphylococcus aureus [2]) is reported as 0.5 mg/L (≈ 1.14 µM) and the MIC (Enterococcus faecium) is reported as 1 mg/L (≈ 2.28 µM).
With `O=S(=O)(Nc1cc(Cl)cc(Cl)c1)c1cc(C(F)(F)F)cc(C(F)(F)F)c1` the MIC (Staphylococcus aureus [2]) was 0.5 mg/L (≈ 1.14 µM), the Activity (Mus musculus) was “Non-toxic” and the MIC (Enterococcus faecium) was 1 mg/L (≈ 2.28 µM).
With `Nc1ccc(S(=O)(=O)Nc2cc(Cl)cc(Cl)c2)cc1` the MIC (Staphylococcus aureus [2]) was 250 mg/L (≈ 788 µM) and the MIC (Enterococcus faecium) was 31.3 mg/L (≈ 98.7 µM).
In the case of `O=S(=O)(Nc1cc(C(F)(F)F)cc(C(F)(F)F)c1)c1ccc(C(F)(F)F)cc1`, the MIC (Staphylococcus aureus [2]) is reported as 15.6 mg/L (≈ 35.7 µM), the “inhibition zone (IZ)” value (Staphylococcus aureus [1]) is reported as over 20 mm and the MIC (Enterococcus faecium) is reported as 7.8 mg/L (≈ 17.8 µM).
For `O=S(=O)(Nc1cc(C(F)(F)F)cc(C(F)(F)F)c1)c1cccc(Cl)c1`, the MIC (Staphylococcus aureus [2]) was 31.3 mg/L (≈ 77.5 µM) and the MIC (Enterococcus faecium) was 15.6 mg/L (≈ 38.6 µM).
In the case of `O=S(=O)(Nc1cc(C(F)(F)F)cc(C(F)(F)F)c1)c1ccc(F)cc1`, the MIC (Staphylococcus aureus [2]) is reported as 15.6 mg/L (≈ 40.3 µM) and the MIC (Enterococcus faecium) is reported as 62.5 mg/L (≈ 161 µM).
In the case of `O=[N+]([O-])c1ccc(S(=O)(=O)Nc2ccccc2)cc1`, the Activity (Staphylococcus aureus [1]) is reported as “inactive”.
With `O=S(=O)(Nc1cc(F)cc(F)c1)c1cc(Cl)cc(Cl)c1` the MIC (Staphylococcus aureus [2]) was 31.3 mg/L (≈ 92.6 µM) and the MIC (Enterococcus faecium) was 7.8 mg/L (≈ 23.1 µM).
`O=S(=O)(Nc1ccc(C(F)(F)F)cn1)c1cc(Cl)cc(Cl)c1` gave an MIC (Staphylococcus aureus [2]) of over 250 mg/L and an MIC (Enterococcus faecium) of over 250 mg/L.
`Cc1cc(C)cc(NS(=O)(=O)c2ccc([N+](=O)[O-])cc2)c1` was tested, and the Activity (Staphylococcus aureus [1]) was “inactive”.
For `Cl.Nc1ccc(S(=O)(=O)Nc2cc(C(F)(F)F)cc(C(F)(F)F)c2)cc1`, the “inhibition zone (IZ)” value (Staphylococcus aureus [1]) was 1 mm.
With `O=S(=O)(Nc1ccc(F)cc1F)c1cc(C(F)(F)F)cc(C(F)(F)F)c1` the MIC (Staphylococcus aureus [2]) was over 250 mg/L and the MIC (Enterococcus faecium) was over 250 mg/L.
For `Cc1cccc(NS(=O)(=O)c2ccc([N+](=O)[O-])cc2)c1`, the “inhibition zone (IZ)” value (Staphylococcus aureus [1]) was 1 mm.
For `O=S(=O)(Nc1cc(C(F)(F)F)cc(C(F)(F)F)c1)c1ccc(Cl)cc1`, the MIC (Staphylococcus aureus [2]) was 7.8 mg/L (≈ 19.3 µM), the “inhibition zone (IZ)” value (Staphylococcus aureus [1]) was 15 mm and the MIC (Enterococcus faecium) was 7.8 mg/L (≈ 19.3 µM).
For `O=S(=O)(Nc1cc(Cl)cc(Cl)c1)c1ccc(C(F)(F)F)cc1`, the MIC (Staphylococcus aureus [2]) was 15.6 mg/L (≈ 42.1 µM) and the MIC (Enterococcus faecium) was 7.8 mg/L (≈ 21.1 µM).
Work on `CN(c1cc(C(F)(F)F)cc(C(F)(F)F)c1)S(=O)(=O)c1cc(Cl)cc(Cl)c1` yielded an MIC (Staphylococcus aureus [2]) of over 250 mg/L and an MIC (Enterococcus faecium) of over 250 mg/L.
For `O=S(=O)(Nc1cc(Cl)nc(Cl)c1)c1cc(Cl)cc(Cl)c1`, the MIC (Staphylococcus aureus [2]) was 15.6 mg/L (≈ 41.9 µM) and the MIC (Enterococcus faecium) was 7.8 mg/L (≈ 21 µM).
For `Cc1ccc(NS(=O)(=O)c2ccc([N+](=O)[O-])cc2)cc1`, the Activity (Staphylococcus aureus [1]) was “inactive”.
In the case of `Nc1ccc(S(=O)(=O)Nc2ccc(Cl)cc2)cc1`, the Activity (Staphylococcus aureus [1]) is reported as “inactive”.
Work on `Cc1ccc(S(=O)(=O)Nc2cc(Cl)cc(Cl)c2)cc1` yielded an MIC (Staphylococcus aureus [2]) of 125 mg/L (≈ 395 µM) and an MIC (Enterococcus faecium) of 62.5 mg/L (≈ 198 µM).
`O=S(=O)(Nc1cc(Cl)c(O)c(Cl)c1)c1cc(C(F)(F)F)cc(C(F)(F)F)c1` showed an MIC (Staphylococcus aureus [2]) of 125 mg/L (≈ 275 µM) and an MIC (Enterococcus faecium) of 62.5 mg/L (≈ 138 µM).
`O=S(=O)(Nc1cccc(F)c1F)c1cc(C(F)(F)F)cc(C(F)(F)F)c1` was tested, and the MIC (Staphylococcus aureus [2]) was 15.6 mg/L (≈ 38.5 µM) and the MIC (Enterococcus faecium) was 62.5 mg/L (≈ 154 µM).
For `Cc1ccccc1NS(=O)(=O)c1ccc(NS(C)(=O)=O)cc1`, the Activity (Staphylococcus aureus [1]) was “inactive”.
In the case of `O=S(=O)(Nc1cc(Cl)cc(Cl)c1)c1ccc(Cl)cc1`, the MIC (Staphylococcus aureus [2]) is reported as 31.3 mg/L (≈ 93 µM) and the MIC (Enterococcus faecium) is reported as 62.5 mg/L (≈ 186 µM).
In the case of `CS(=O)(=O)Nc1ccc(S(=O)(=O)Nc2ccccc2)cc1`, the Activity (Staphylococcus aureus [1]) is reported as “inactive”.
With `Cc1ccccc1NS(=O)(=O)c1ccc(C(=O)O)cc1` the Activity (Staphylococcus aureus [1]) was “inactive”.
Molecule `O=S(=O)(Nc1c(F)cccc1F)c1cc(C(F)(F)F)cc(C(F)(F)F)c1` has an MIC (Staphylococcus aureus [2]) of over 250 mg/L and an MIC (Enterococcus faecium) of over 250 mg/L.
For `COc1ccc(NS(=O)(=O)c2ccc(NS(C)(=O)=O)cc2)cc1`, the Activity (Staphylococcus aureus [1]) was “inactive”.
With `Cc1ccc(S(=O)(=O)Nc2cc(C(F)(F)F)cc(C(F)(F)F)c2)cc1` the MIC (Staphylococcus aureus [2]) was 62.5 mg/L (≈ 163 µM), the Activity (Staphylococcus aureus [1]) was “inactive” and the MIC (Enterococcus faecium) was 62.5 mg/L (≈ 163 µM).
`Cc1ccc(NS(=O)(=O)c2ccc(NS(C)(=O)=O)cc2)cc1` was tested, and the Activity (Staphylococcus aureus [1]) was “inactive”.

From ChEMBL document CHEMBL1150371, “Design and synthesis of benzenesulfonanilides active against methicillin-resistant Staphylococcus aureus and vancomycin-resistant Enterococcus” (Bioorg Med Chem, 2008)
